Each structure is given as a SMILES string. Peptide text beside a SMILES is read from it.

One compound from article PMC6315297 (AIDS (London, England), 2013) can be followed below.

The target in this assay is HLA-A*68:02 (Homo sapiens, UniProt P04439, A269V/D140Y/D185E/E176V/E277Q/E87N/F33Y/G231S/I121R/I166T/I218V/L180W/L300P/L318F/N151K/P208A/P217A/Q86R/R138H/R169H/S129P/T345S/V36M). In words: HLA peptide binding assay. Put shortly: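 Recombinant biotinylated HLA-A*68:02 heavy chain diluted to 2 nM in a mix of 30 nM β2m and peptide, folded 48 h at 18°C. Folded complexes detected by AlphaScreen with streptavidin donor beads and acceptor beads carrying the conformation-dependent anti-HLA-I antibody W6/32. Beads at final 5 μg/mL, incubated overnight at 18°C. Plates equilibrated to reader temperature 1 h before reading.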

For `CC(C)[C@H](NC(=O)[C@H](Cc1ccc(O)cc1)NC(=O)[C@H](Cc1ccccc1)NC(=O)[C@@H](NC(=O)[C@@H](N)CCC(=O)O)[C@@H](C)O)C(=O)N[C@@H](CC(=O)O)C(=O)NCC(=O)N[C@@H](C)C(=O)O` [ETFYVDGA] (H-ETFYVDGA-OH), the Kd is 2 nM.
